Laboratory results published in ChEMBL document CHEMBL5370667, “ent-Clavilactone J and Its Quinone Derivative, Meroterpenoids from the Fungus Resupinatus sp” (J Nat Prod, 2023).
Values after ≈ are worked out from the molar mass of the structure shown. Active and inactive are the calls of the source. The calls are words filed in the database; no cut-off is given here.

Columns and labels:
[1] = tested on: Rhodotorula glutinis; assay: Antifungal activity against Rhodotorula glutinis DSM 10134 assessed as growth inhibition; format: functional
[2] = tested on: SK-OV-3; assay: Antiproliferative activity against human SK-OV-3 cells assessed as cell growth inhibition; format: functional, cell-based
Procedure, shortened: (§1)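 IC50 (μM) determined against mammalian cell lines from the DSMZ ACC collection (SK-OV-3 without an ACC number), with epothilone B run in parallel as reference.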

[3] = tested on: Bacillus subtilis; assay: Antibacterial activity against Bacillus subtilis DSM 10 assessed as bacterial growth inhibition; format: functional
Procedure, shortened: (§2)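 Growth inhibition read as minimum inhibitory concentration (μg/mL) against strains from DSMZ. A positive-control antibiotic was run alongside.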

[4] = tested on: Mycolicibacterium smegmatis; assay: Antibacterial activity against Mycolicibacterium smegmatis ATCC 700084 assessed as bacterial growth inhibition; format: functional
[5] = tested on: Staphylococcus aureus; assay: Antibacterial activity against Staphylococcus aureus DSM 346 assessed as bacterial growth inhibition; format: functional; procedure, shortened: as §2
[6] = tested on: Acinetobacter baumannii; assay: Antibacterial activity against Acinetobacter baumannii DSM 30008 assessed as bacterial growth inhibition; format: functional
[7] = tested on: Chromobacterium violaceum; assay: Antibacterial activity against Chromobacterium violaceum DSM 30191 assessed as bacterial growth inhibition; format: functional
[8] = tested on: Escherichia coli; assay: Antibacterial activity against Escherichia coli DSM 1116 assessed as bacterial growth inhibition; format: functional
[9] = tested on: Pseudomonas aeruginosa; assay: Antibacterial activity against Pseudomonas aeruginosa DSM 19882 assessed as bacterial growth inhibition; format: functional
[10] = tested on: Mucor hiemalis; assay: Antifungal activity against Mucor hiemalis DSM 2656 assessed as growth inhibition; format: functional
[11] = tested on: Candida albicans; assay: Antifungal activity against Candida albicans DSM 1665 assessed as growth inhibition; format: functional
[12] = tested on: A549; assay: Antiproliferative activity against human A549 cells assessed as cell growth inhibition; format: functional, cell-based; procedure, shortened: as §1
[13] = tested on: Schizosaccharomyces pombe; assay: Antifungal activity against Schizosaccharomyces pombe DSM 70572 assessed as growth inhibition; format: functional
[14] = tested on: Wickerhamomyces anomalus; assay: Antifungal activity against Wickerhamomyces anomalus DSM 6766 assessed as growth inhibition; format: functional
[15] = Antiproliferative activity against mouse L929 cells assessed as cell growth inhibition; format: toxicity, cell-based; procedure, shortened: as §1
[16] = tested on: KB 3-1; assay: Antiproliferative activity against human KB-3-1 cells assessed as cell growth inhibition; format: functional, cell-based; procedure, shortened: as §1
[17] = tested on: A-431; assay: Antiproliferative activity against human A-431 cells assessed as cell growth inhibition; format: functional, cell-based; procedure, shortened: as §1
[18] = tested on: MCF7; assay: Antiproliferative activity against human MCF7 cells assessed as cell growth inhibition; format: functional, cell-based; procedure, shortened: as §1
[19] = tested on: PC-3; assay: Antiproliferative activity against human PC-3 cells assessed as cell growth inhibition; format: functional, cell-based; procedure, shortened: as §1

Row | SMILES | IC50 [2] | MIC [3] | MIC [5] | IC50 [12] | IC50 [15] | IC50 [16] | IC50 [17] | IC50 [18] | IC50 [19] | inhibition [1] | inhibition [4] | inhibition [6] | inhibition [7] | inhibition [8] | inhibition [9] | inhibition [10] | inhibition [11] | inhibition [13] | inhibition [14] | further results
1 | C/C(=C\c1csc(C)n1)[C@@H]1C[C@@H]2O[C@]2(C)CCC[C@H](C)[C@H](O)[C@@H](C)C(=O)C(C)(C)[C@@H](O)CC(=O)O1 [PATUPILONE] | 0.00018 µM | 8.3 µg/mL (≈ 16.3 µM) | 0.21 µg/mL (≈ 0.414 µM) | 5.3e-05 µM | 0.00043 µM | 3.4e-05 µM | 5.1e-05 µM | 0.03 nM | 0.00028 µM |  |  |  |  |  |  |  |  |  |  | MIC [1]: 2.1 µg/mL (≈ 4.14 µM); MIC [4]: 1.7 µg/mL (≈ 3.35 µM); MIC [6]: 0.26 µg/mL (≈ 0.512 µM); MIC [7]: 0.42 µg/mL (≈ 0.827 µM); MIC [8]: 1.7 µg/mL (≈ 3.35 µM); MIC [9]: 0.21 µg/mL (≈ 0.414 µM); MIC [10]: 4.2 µg/mL (≈ 8.27 µM); MIC [11]: 8.3 µg/mL (≈ 16.3 µM); MIC [13]: 4.2 µg/mL (≈ 8.27 µM); MIC ([14]; Hansenula anomala): 8.3 µg/mL (≈ 16.3 µM)
2 | C[C@@]12CC3=C(C(=O)C=CC3=O)[C@@H]3OC(=O)[C@@]4(CC[C@@H]1O2)O[C@@H]34 | 30 µM | 67 µg/mL (≈ 222 µM) | 67 µg/mL (≈ 222 µM) | 57 µM | 6 µM | 22 µM | 6.5 µM | 4200 nM | 19 µM | inactive | inactive | inactive | inactive | inactive | inactive | inactive | inactive | inactive | inactive | 
3 | C[C@@]12Cc3c(O)ccc(O)c3[C@@H]3OC(=O)[C@@]4(CC[C@@H]1O2)O[C@@H]34 | 47 µM | 17 µg/mL (≈ 55.9 µM) |  | 19 µM | 2.1 µM | 6.7 µM | 3.5 µM | 1900 nM | 18 µM | inactive | inactive | inactive | inactive | inactive | inactive | inactive | inactive | inactive | inactive | 
